Experimental data from ChEMBL document CHEMBL4325907, “Diaryl hydroxylamines as pan or dual inhibitors of indoleamine 2,3-dioxygenase-1, indoleamine 2,3-dioxygenase-2 and tryptophan dioxygenase” (Eur J Med Chem, 2019).
pIC50: −log10 of the molar value.

Legend:
[1] = target: T1, Indoleamine 2,3-dioxygenase 1 (Homo sapiens, UniProt P14902); test: Inhibition of IDO1 (unknown origin) at 200 uM using L-tryptophan as substrate by spectrophotometric method relative to control
Target sequence in this assay (P14902 whole entry, looked up): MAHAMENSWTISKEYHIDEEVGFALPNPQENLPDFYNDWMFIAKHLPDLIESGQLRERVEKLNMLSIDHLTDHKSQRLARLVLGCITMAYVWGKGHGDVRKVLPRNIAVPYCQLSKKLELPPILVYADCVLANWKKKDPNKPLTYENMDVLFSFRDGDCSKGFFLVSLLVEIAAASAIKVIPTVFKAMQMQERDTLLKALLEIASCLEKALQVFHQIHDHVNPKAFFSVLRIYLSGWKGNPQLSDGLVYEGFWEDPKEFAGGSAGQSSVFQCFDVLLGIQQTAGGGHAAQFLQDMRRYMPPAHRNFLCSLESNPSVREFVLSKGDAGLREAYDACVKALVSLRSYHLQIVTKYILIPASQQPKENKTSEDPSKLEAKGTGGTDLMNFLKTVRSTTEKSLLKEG

[2] = target: T2, Indoleamine 2,3-dioxygenase 2 (Homo sapiens) (UniProt Q6ZQW0); test: Inhibition of IDO2 (unknown origin) at 200 uM using L-tryptophan as substrate by spectrophotometric method relative to control
T2 sequence (whole entry): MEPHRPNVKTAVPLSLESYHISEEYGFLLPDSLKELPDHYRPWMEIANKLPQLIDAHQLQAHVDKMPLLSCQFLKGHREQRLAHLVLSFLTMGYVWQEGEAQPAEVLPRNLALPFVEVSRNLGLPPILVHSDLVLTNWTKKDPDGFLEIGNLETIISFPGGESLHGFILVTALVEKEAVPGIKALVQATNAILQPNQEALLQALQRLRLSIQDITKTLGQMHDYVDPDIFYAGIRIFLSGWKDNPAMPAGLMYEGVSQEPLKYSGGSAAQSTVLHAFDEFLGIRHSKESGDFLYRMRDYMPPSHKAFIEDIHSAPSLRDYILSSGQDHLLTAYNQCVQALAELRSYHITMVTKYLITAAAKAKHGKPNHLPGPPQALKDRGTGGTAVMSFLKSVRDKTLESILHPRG

[3] = target: T3, Tryptophan 2,3-dioxygenase (Homo sapiens, UniProt P48775); test: Inhibition of TDO (unknown origin) at 200 uM using L-tryptophan as substrate by spectrophotometric method relative to control
Target sequence in this assay (P48775 whole entry, looked up): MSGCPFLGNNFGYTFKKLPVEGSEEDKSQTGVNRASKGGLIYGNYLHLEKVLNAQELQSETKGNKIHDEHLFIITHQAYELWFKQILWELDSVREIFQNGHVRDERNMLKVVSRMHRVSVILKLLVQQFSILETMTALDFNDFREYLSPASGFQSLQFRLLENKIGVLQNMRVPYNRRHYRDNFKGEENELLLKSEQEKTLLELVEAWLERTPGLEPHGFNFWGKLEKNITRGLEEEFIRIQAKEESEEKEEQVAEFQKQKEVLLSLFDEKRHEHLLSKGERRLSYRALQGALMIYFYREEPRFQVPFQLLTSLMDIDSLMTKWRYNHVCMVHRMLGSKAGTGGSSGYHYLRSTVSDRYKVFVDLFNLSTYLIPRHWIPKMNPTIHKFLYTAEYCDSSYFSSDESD

[4] = target: T1, Indoleamine 2,3-dioxygenase 1; test: Inhibition of IDO1 in human HeLa cells using L-tryptophan as substrate after 20 hrs; format: cell-based
Summary of the method: (§1)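 HeLa cells (endogenous human IDO1) were induced with 100 ng/mL IFNγ for 24 h at 100 μM Trp. T-REx cells carried tet-regulated human TDO (2 ng/mL doxycycline, 24 h, 100 μM Trp) or mouse IDO2 (doxycycline plus 8 mM 5-aminolevulinic acid, 20 μM hemin, 4 mM Trp, 48 h). After induction, compound serial dilutions were added in medium with final Trp 100 μM (IDO1/TDO) or 2 mM (IDO2) for 20 h at 37 °C. Read-out was TCA fixation, 65 °C hydrolysis, then p-dimethylaminobenzaldehyde colour.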
Target sequence in this assay (P14902 whole entry): as the sequence (P14902 whole entry, looked up) above

[5] = target: T4, Indoleamine 2,3-dioxygenase 2 (Mus musculus, UniProt Q8R0V5); test: Inhibition of mouse IDO2 expressed in human T-REx cells using L-tryptophan as substrate after 20 hrs; format: cell-based; summary of the method: as §1
T4 sequence (Q8R0V5 whole entry): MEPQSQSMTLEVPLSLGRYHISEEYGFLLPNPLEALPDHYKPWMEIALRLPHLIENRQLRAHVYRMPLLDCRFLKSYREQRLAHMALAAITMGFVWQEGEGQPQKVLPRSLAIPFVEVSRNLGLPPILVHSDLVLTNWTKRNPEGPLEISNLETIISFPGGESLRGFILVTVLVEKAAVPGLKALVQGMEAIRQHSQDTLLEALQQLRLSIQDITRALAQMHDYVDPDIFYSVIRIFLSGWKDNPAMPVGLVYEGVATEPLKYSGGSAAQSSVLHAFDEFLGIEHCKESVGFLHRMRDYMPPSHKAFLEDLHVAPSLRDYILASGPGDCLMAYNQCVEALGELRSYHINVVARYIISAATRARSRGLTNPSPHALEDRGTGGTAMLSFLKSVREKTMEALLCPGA

[6] = target: T3, Tryptophan 2,3-dioxygenase; test: Inhibition of human TDO expressed in human T-REx cells using L-tryptophan as substrate after 20 hrs; format: cell-based; summary of the method: as §1
Target sequence in this assay (P48775 whole entry): as the sequence (P48775 whole entry, looked up) above

[7] = Cytotoxicity against human HeLa cells assessed as cell viability up to 100 uM relative to control; format: cell-based; details: read-out: Activity
[8] = target: T1, Indoleamine 2,3-dioxygenase 1; test: Inhibition of IDO1 (unknown origin) at 100 uM using L-tryptophan as substrate by spectrophotometric method relative to control
Target sequence in this assay (P14902 whole entry, looked up): as the sequence (P14902 whole entry, looked up) above

[9] = target: T2, Indoleamine 2,3-dioxygenase 2 (Homo sapiens); test: Inhibition of IDO2 (unknown origin) at 100 uM using L-tryptophan as substrate by spectrophotometric method relative to control
[10] = target: T3, Tryptophan 2,3-dioxygenase; test: Inhibition of TDO (unknown origin) at 100 uM using L-tryptophan as substrate by spectrophotometric method relative to control
Target sequence in this assay (P48775 whole entry, looked up): as the sequence (P48775 whole entry, looked up) above

[11] = target: T1, Indoleamine 2,3-dioxygenase 1; test: Inhibition of IDO1 (unknown origin) using L-tryptophan as substrate by spectrophotometric method
Target sequence in this assay (P14902 whole entry): as the sequence (P14902 whole entry, looked up) above

[12] = target: T3, Tryptophan 2,3-dioxygenase; test: Inhibition of TDO (unknown origin) using L-tryptophan as substrate by spectrophotometric method
Target sequence in this assay (P48775 whole entry): as the sequence (P48775 whole entry, looked up) above

[13] = Selectivity ratio of IC50 for inhibition of mouse IDO2 expressed in human T-REx cells to IC50 for inhibition of IDO1 in human HeLa cells; format: cell-based; summary of the method: as §1
Homo sapiens [14] = species on record: Homo sapiens; test: Selectivity ratio of IC50 for inhibition of mouse IDO2 expressed in human T-REx cells to IC50 for inhibition of human TDO expressed in human T-REx cells; format: cell-based; summary of the method: as §1
Homo sapiens [15] = species on record: Homo sapiens; test: Selectivity ratio of IC50 for inhibition of human TDO expressed in human T-REx cells to IC50 for inhibition of IDO1 in human HeLa cells; format: cell-based; summary of the method: as §1

pIC50 ([4]; hela) | SMILES | inhibition [1] [%] | inhibition [2] [%] | inhibition [3] [%] | pIC50 [4] | pIC50 [5] | pIC50 [6] | viability [7] [%] | inhibition [8] [%] | inhibition [9] [%] | inhibition [10] [%] | pIC50 [11] | pIC50 [12] | Ratio IC50 [13] | Ratio IC50 (Homo sapiens [14]) | Ratio IC50 (Homo sapiens [15])
– | NOC(c1ccccc1)c1ccc(O)cc1 (centres undefined) | 18.3 | 72.3 | 48.7 | 5.54 | 4.90 | 4.53 | ≥ 80 | – | – | – | – | – | – | – | –
– | NOC(c1ccccc1)c1cc(C(F)(F)F)ccc1F (centres undefined) | – | – | – | 5.96 | 5.05 | 5.04 | ≥ 80 | > 95 | 73.8 | 73.4 | 5.10 | – | – | – | –
– | NOC(c1ccccc1)c1cccc(C(F)(F)F)c1F (centres undefined) | – | – | – | 6.03 | 4.77 | 5.25 | ≥ 80 | > 95 | 81.1 | 93.2 | 5.22 | – | – | – | –
– | NOC(c1ccccc1)c1cccc(F)c1 (centres undefined) | – | – | – | 6.03 | 5.00 | 5.21 | ≥ 80 | > 95 | 82 | > 95 | 5.30 | 5.22 | – | – | –
– | NOC(c1ccccc1)c1ccccc1F (centres undefined) | – | – | – | 5.90 | 4.52 | 5.41 | ≥ 80 | > 95 | 77.8 | 87.2 | 4.92 | – | 10 | 10 | –
– | NOC(c1ccccc1)c1cccc(Cl)c1Cl (centres undefined) | – | – | – | 5.73 | 5.05 | 5.34 | ≥ 80 | > 95 | 72.4 | > 95 | 5.10 | 5.05 | – | – | –
– | NOC(c1ccccc1)c1ccccc1Br (centres undefined) | – | – | – | 5.84 | 4.91 | 4.65 | ≥ 80 | > 95 | 81 | 90.4 | 4.77 | – | 5 to 10 | – | 5 to 10
5.95 | COc1ccccc1C(ON)c1ccccc1 (centres undefined) | – | – | – | – | 4.78 | 4.31 | ≥ 80 | > 95 | 80 | – | 4.64 | – | – | – | –
– | O=C1CC(c2c[nH]c3ccc(F)cc23)C(=O)N1 (centres undefined) [PF-06840003] | – | – | – | – | 3.49 | 3.42 | ≥ 80 | – | – | – | – | – | – | – | –
– | NOC(c1ccccc1)c1ccc(Cl)cc1 (centres undefined) | – | – | – | 5.15 | 4.56 | 4.63 | ≥ 80 | > 95 | 74.3 | > 95 | 5.30 | 5.30 | – | – | –
– | NOC(c1ccccc1)c1cc(C(F)(F)F)cc(C(F)(F)F)c1 (centres undefined) | 56 | 53.3 | 50.8 | 5.47 | 4.84 | 4.11 | 60 | – | – | – | – | – | – | – | –
– | NOC(c1ccc(F)cc1)c1ccc(F)cc1 | – | – | – | 5.77 | 4.92 | 5.29 | ≥ 80 | > 95 | 73.6 | > 95 | 5.05 | 5.05 | – | – | –
– | NOC(c1ccccc1)c1cccc(Br)c1 (centres undefined) | – | – | – | 6.23 | 4.93 | 5.15 | 60 | > 95 | 77.6 | 92.6 | 6.00 | – | – | – | –
